This assay deals with Histone acetyltransferase p300 (Homo sapiens, UniProt Q09472). As to the kind of experiment: Inhibition of human p300 HAT domain (1195 to 1673 residues) using histone H3 peptide and acetyl-coA as substrates preincubated for 10 mins followed by substrate addition and measured after 30 mins by beckman scintillation counting analysis. In a few lines:
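Recombinant human p300 HAT domain (10 nM) was preincubated with a dilution series of inhibitor for 10 min at 25 °C in 50 mM phosphate buffer, pH 7.0, with 0.01% Brij-35. The reaction was started with histone H3(1-21) peptide (20 μM) and Ac-CoA (1 μM ³H-Ac-CoA plus 19 μM unlabelled) and run 30 min at 25 °C. It was stopped with formic acid, spotted on P81 paper, washed 3× with 50 mM NaHCO₃, and counted by scintillation. IC50 came from a sigmoidal fit, mean of ≥3 experiments.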

The source of these data is BindingDB's records for PubMed 35512565 (Baylor College of Medicine, 2022).

The IC50 is the concentration at which inhibition is half-maximal. A lower IC50 goes with higher potency.

Molecules are shown by their SMILES.

Histone acetyltransferase p300, sequence (Q09472 whole entry, the tested form may be a part): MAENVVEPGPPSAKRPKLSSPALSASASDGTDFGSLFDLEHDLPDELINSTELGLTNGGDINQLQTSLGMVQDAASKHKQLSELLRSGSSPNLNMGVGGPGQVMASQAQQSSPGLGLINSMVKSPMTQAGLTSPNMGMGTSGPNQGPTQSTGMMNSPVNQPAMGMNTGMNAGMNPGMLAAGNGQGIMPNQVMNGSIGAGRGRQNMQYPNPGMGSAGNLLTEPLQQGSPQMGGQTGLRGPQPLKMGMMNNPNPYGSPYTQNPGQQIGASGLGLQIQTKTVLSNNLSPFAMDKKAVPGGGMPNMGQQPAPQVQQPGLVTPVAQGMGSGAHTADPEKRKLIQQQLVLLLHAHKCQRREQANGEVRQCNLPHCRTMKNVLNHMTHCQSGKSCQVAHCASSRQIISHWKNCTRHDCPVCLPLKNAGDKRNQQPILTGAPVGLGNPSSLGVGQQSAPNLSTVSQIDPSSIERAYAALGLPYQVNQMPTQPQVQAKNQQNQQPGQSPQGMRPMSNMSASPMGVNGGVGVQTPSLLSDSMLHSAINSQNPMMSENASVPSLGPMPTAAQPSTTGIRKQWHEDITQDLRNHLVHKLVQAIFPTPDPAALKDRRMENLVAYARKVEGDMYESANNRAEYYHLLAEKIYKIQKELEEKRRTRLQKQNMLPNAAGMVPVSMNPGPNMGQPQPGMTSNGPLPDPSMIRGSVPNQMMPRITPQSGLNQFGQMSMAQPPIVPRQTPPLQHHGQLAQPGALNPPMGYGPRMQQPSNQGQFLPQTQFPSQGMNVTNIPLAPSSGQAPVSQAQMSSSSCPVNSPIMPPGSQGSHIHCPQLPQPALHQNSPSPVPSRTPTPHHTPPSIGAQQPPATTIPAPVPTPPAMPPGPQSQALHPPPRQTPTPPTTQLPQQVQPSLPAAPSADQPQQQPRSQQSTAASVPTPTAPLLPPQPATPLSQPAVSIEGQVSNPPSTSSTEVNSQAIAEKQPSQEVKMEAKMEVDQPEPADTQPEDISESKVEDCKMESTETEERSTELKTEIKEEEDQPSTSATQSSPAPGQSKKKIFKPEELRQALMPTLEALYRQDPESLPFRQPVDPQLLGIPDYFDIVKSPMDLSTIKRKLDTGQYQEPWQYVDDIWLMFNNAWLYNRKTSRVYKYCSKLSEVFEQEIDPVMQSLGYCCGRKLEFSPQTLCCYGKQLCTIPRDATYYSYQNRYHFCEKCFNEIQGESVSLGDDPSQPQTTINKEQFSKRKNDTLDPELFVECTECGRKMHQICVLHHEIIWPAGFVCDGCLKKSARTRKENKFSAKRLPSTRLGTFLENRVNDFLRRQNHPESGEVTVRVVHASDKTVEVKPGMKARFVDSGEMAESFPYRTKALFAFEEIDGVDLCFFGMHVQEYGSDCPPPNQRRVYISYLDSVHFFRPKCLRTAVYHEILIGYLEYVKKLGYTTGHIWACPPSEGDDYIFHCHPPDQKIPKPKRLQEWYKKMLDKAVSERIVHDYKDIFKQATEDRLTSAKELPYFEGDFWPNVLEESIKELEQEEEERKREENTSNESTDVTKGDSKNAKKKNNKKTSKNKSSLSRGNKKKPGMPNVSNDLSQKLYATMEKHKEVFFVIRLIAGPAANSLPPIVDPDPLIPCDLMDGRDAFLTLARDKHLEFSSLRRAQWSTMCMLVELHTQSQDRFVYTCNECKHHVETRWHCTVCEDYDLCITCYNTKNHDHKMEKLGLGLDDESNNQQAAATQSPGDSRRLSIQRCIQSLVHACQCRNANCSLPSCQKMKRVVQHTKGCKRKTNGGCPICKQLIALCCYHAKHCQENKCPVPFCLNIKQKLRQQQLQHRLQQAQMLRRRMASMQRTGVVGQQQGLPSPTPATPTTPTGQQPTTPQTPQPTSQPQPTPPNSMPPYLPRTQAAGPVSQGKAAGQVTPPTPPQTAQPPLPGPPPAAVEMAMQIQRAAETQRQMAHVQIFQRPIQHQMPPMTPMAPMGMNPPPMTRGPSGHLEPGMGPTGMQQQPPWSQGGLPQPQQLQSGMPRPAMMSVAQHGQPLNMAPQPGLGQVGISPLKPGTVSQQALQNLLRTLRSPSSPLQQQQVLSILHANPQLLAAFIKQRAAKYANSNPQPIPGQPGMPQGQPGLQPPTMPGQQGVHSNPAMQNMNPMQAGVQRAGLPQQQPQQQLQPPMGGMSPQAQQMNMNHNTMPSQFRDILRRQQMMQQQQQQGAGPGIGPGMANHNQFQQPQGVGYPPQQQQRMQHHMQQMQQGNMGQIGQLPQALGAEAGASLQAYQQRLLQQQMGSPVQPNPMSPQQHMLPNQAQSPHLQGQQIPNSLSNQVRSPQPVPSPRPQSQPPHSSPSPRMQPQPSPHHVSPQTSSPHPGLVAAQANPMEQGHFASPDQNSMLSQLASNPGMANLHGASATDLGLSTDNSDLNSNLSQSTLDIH

Consider `Brc1ccc(-c2ncc(OCC3CCNCC3)nc2-c2ccc(Br)c(Br)c2)cc1Br`, for which the midpoint of inhibition, the IC50, lay at 10 µM.
